ChEMBL document CHEMBL3525900, “Pharmacokinetics, distribution, and metabolism of [14C]sunitinib in rats, monkeys, and humans” (Drug Metab Dispos, 2012)

Experiments:
[1] = test system: Rattus norvegicus; experiment: AUC (0 to infinity) as total radioactivity in female Sprague-Dawley rat plasma at 15 mg/kg, po administered as single dose by LC/MS/MS analysis; type: ADME, organism-based; set-up: time infinity, dose 15 mg/kg, dosed compound name [14C]Sunitinib, route oral; settings: in vivo
Method in brief: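 Single dose of [14C]sunitinib L-malate as free base, 50 µCi/kg. IV dose was 5 mg/kg by tail vein in 5 females. Oral dose was 15 mg/kg by gavage in 3 females and 3 males. Total radioactivity was by scintillation counting. […] Cmax was read from raw data, t½ by log-linear regression, AUC by linear trapezoidal rule.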

[2] = test system: Cynomolgus monkey; experiment: Tmax as total radioactivity in male cynomolgus monkey plasma at 6 mg/kg, po administered as single dose by LC/MS/MS analysis; type: ADME, organism-based, Macaca fascicularis; set-up: dose 6 mg/kg, dosed compound name [14C]Sunitinib, route oral; settings: in vivo
[3] = test system: Spleen; experiment: Drug concentration in male albino rat spleen assessed as radioactivity per gram of tissue at 20 mg/kg administered as single dose via gastric gavage measured after 72 hrs by autoradiographic analysis; type: ADME, organism-based; set-up: dose 20 mg/kg, dosed compound name [14C]Sunitinib; settings: in vivo, po
[4] = Drug recovery in feces of female Sprague-Dawley rat at 5 mg/kg, iv administered as single dose during 0 to 72 hrs by liquid scintillation counting; type: ADME, organism-based; set-up: dose 5 mg/kg, dosed compound name [14C]Sunitinib, route intravenous; settings: in vivo
[5] = Drug recovery in urine of female Sprague-Dawley rat at 15 mg/kg, po administered as single dose during 0 to 72 hrs by liquid scintillation counting; type: ADME, organism-based; set-up: dose 15 mg/kg, dosed compound name [14C]Sunitinib, route oral; settings: in vivo
[6] = test system: Rattus norvegicus; experiment: Drug recovery in cage residue of male Sprague-Dawley rat at 15 mg/kg, po administered as single dose during 0 to 72 hrs by liquid scintillation counting; type: ADME, organism-based; set-up: dose 15 mg/kg, dosed compound name [14C]Sunitinib, route oral; settings: in vivo
[7] = test system: Blood; experiment: Drug concentration in male Lister Hooded pigmented rat blood assessed as radioactivity per gram of tissue at 20 mg/kg administered as single dose via gastric gavage measured after 24 hrs by autoradiographic analysis; type: ADME, organism-based; set-up: dose 20 mg/kg, dosed compound name [14C]Sunitinib; settings: in vivo, po
[8] = test system: Spleen; experiment: Drug concentration in male Lister Hooded pigmented rat spleen assessed as radioactivity per gram of tissue at 20 mg/kg administered as single dose via gastric gavage measured after 24 hrs by autoradiographic analysis; type: ADME, organism-based; set-up: dose 20 mg/kg, dosed compound name [14C]Sunitinib; settings: in vivo, po
[9] = Drug concentration in male Lister Hooded pigmented rat testis assessed as radioactivity per gram of tissue at 20 mg/kg administered as single dose via gastric gavage measured after 24 hrs by autoradiographic analysis; type: ADME, organism-based; set-up: dose 20 mg/kg, dosed compound name [14C]Sunitinib; settings: in vivo, po
[10] = test system: Pancreas; experiment: Drug concentration in male Lister Hooded pigmented rat pancreas assessed as radioactivity per gram of tissue at 20 mg/kg administered as single dose via gastric gavage measured after 24 hrs by autoradiographic analysis; type: ADME, organism-based; set-up: dose 20 mg/kg, dosed compound name [14C]Sunitinib; settings: in vivo, po
[11] = test system: Zone of skin; experiment: Drug concentration in male albino rat abdomen skin assessed as radioactivity per gram of tissue at 20 mg/kg administered as single dose via gastric gavage measured after 6 hrs by autoradiographic analysis; type: ADME, organism-based; set-up: dose 20 mg/kg, dosed compound name [14C]Sunitinib; settings: in vivo, po
[12] = test system: Liver; experiment: Drug concentration in male albino rat liver assessed as radioactivity per gram of tissue at 20 mg/kg administered as single dose via gastric gavage measured after 3 hrs by autoradiographic analysis; type: ADME, organism-based; set-up: dose 20 mg/kg, dosed compound name [14C]Sunitinib; settings: in vivo, po
[13] = test system: Spinal cord; experiment: Drug concentration in male albino rat spinal cord assessed as radioactivity per gram of tissue at 20 mg/kg administered as single dose via gastric gavage measured after 3 hrs by autoradiographic analysis; type: ADME, organism-based; set-up: dose 20 mg/kg, dosed compound name [14C]Sunitinib; settings: in vivo, po
[14] = test system: Pancreas; experiment: Drug concentration in male Lister Hooded pigmented rat pancreas assessed as radioactivity per gram of tissue at 20 mg/kg administered as single dose via gastric gavage measured after 168 hrs by autoradiographic analysis; type: ADME, organism-based; set-up: dose 20 mg/kg, dosed compound name [14C]Sunitinib; settings: in vivo, po
[15] = Drug concentration in male Lister Hooded pigmented rat testis assessed as radioactivity per gram of tissue at 20 mg/kg administered as single dose via gastric gavage measured after 72 hrs by autoradiographic analysis; type: ADME, organism-based; set-up: dose 20 mg/kg, dosed compound name [14C]Sunitinib; settings: in vivo, po
[16] = test system: Large intestine; experiment: Drug concentration in male albino rat large intestine assessed as radioactivity per gram of tissue at 20 mg/kg administered as single dose via gastric gavage measured after 72 hrs by autoradiographic analysis; type: ADME, organism-based; set-up: dose 20 mg/kg, dosed compound name [14C]Sunitinib; settings: in vivo, po
[17] = Drug concentration in male albino rat pituitary gland assessed as radioactivity per gram of tissue at 20 mg/kg administered as single dose via gastric gavage measured after 72 hrs by autoradiographic analysis; type: ADME, organism-based; set-up: dose 20 mg/kg, dosed compound name [14C]Sunitinib; settings: in vivo, po
[18] = test system: Small intestine; experiment: Drug concentration in male albino rat small intestine assessed as radioactivity per gram of tissue at 20 mg/kg administered as single dose via gastric gavage measured after 72 hrs by autoradiographic analysis; type: ADME, organism-based; set-up: dose 20 mg/kg, dosed compound name [14C]Sunitinib; settings: in vivo, po
[19] = Drug concentration in female albino rat uveal tract assessed as radioactivity per gram of tissue at 20 mg/kg administered as single dose via gastric gavage measured after 24 hrs by autoradiographic analysis; type: ADME, organism-based; set-up: dose 20 mg/kg, dosed compound name [14C]Sunitinib; settings: in vivo, po
[20] = Drug concentration in female albino rat bladder assessed as radioactivity per gram of tissue at 20 mg/kg administered as single dose via gastric gavage measured after 72 hrs by autoradiographic analysis; type: ADME, organism-based, Urinary bladder; set-up: dose 20 mg/kg, dosed compound name [14C]Sunitinib; settings: in vivo, po
Method in brief: (§1)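 Sprague Dawley (albino) rats, ca 7-8 weeks old, received a single gastric-gavage dose of [14C]sunitinib L-malate at 20 mg/kg (15 mg freebase/kg, 100 µCi/kg). One animal per sex killed by CO2 at 3, 6, 24, 72 and 168 h, then frozen in CO2/hexane. 30 µm sagittal sections were cut and freeze-dried. Radioactivity per gram quantified by whole-body autoradiography using regression against standards. LOQ 0.04–0.06 µg freebase equiv/g.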

[21] = test system: Stomach; experiment: Drug concentration in male albino rat stomach assessed as radioactivity per gram of tissue at 20 mg/kg administered as single dose via gastric gavage measured after 6 hrs by autoradiographic analysis; type: ADME, organism-based; set-up: dose 20 mg/kg, dosed compound name [14C]Sunitinib; settings: in vivo, po
[22] = Drug concentration in male albino rat thyroid gland assessed as radioactivity per gram of tissue at 20 mg/kg administered as single dose via gastric gavage measured after 6 hrs by autoradiographic analysis; type: ADME, organism-based; set-up: dose 20 mg/kg, dosed compound name [14C]Sunitinib; settings: in vivo, po
[23] = test system: Adrenal; experiment: Drug concentration in female albino rat adrenal assessed as radioactivity per gram of tissue at 20 mg/kg administered as single dose via gastric gavage measured after 24 hrs by autoradiographic analysis; type: ADME, organism-based; set-up: dose 20 mg/kg, dosed compound name [14C]Sunitinib; settings: in vivo, po; method in brief: as §1
[24] = Drug concentration in female albino rat bladder assessed as radioactivity per gram of tissue at 20 mg/kg administered as single dose via gastric gavage measured after 24 hrs by autoradiographic analysis; type: ADME, organism-based, Urinary bladder; set-up: dose 20 mg/kg, dosed compound name [14C]Sunitinib; settings: in vivo, po; method in brief: as §1
[25] = test system: Heart; experiment: Drug concentration in female albino rat heart assessed as radioactivity per gram of tissue at 20 mg/kg administered as single dose via gastric gavage measured after 24 hrs by autoradiographic analysis; type: ADME, organism-based; set-up: dose 20 mg/kg, dosed compound name [14C]Sunitinib; settings: in vivo, po
Method in brief: (§2)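 Sprague Dawley albino rats, ca 7-8 weeks old, dosed once by gastric gavage with [14C]sunitinib L-malate (15 mg freebase/kg, 100 µCi/kg). One male and one female killed by CO2 at 3, 6, 24, 72 and 168 h. Carcasses frozen in solid CO2/hexane, embedded and cut into 30 µm sagittal sections, then freeze-dried. Radioactivity quantified by whole-body autoradiography against standards by regression, background subtracted.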

[26] = test system: Liver; experiment: Drug concentration in female albino rat liver assessed as radioactivity per gram of tissue at 20 mg/kg administered as single dose via gastric gavage measured after 24 hrs by autoradiographic analysis; type: ADME, organism-based; set-up: dose 20 mg/kg, dosed compound name [14C]Sunitinib; settings: in vivo, po; method in brief: as §2
[27] = test system: Thymus; experiment: Drug concentration in female Lister Hooded pigmented rat thymus assessed as radioactivity per gram of tissue at 20 mg/kg administered as single dose via gastric gavage measured after 24 hrs by autoradiographic analysis; type: ADME, organism-based; set-up: dose 20 mg/kg, dosed compound name [14C]Sunitinib; settings: in vivo, po
Method in brief: (§3)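 Lister Hooded (pigmented) rats, ca 7-8 weeks old, acclimated 7 days, given [14C]sunitinib L-malate by gastric gavage at 20 mg/kg (15 mg freebase/kg, 100 µCi/kg). One male and one female killed by CO2 at 24, 72, 168 and 336 h. Carcasses frozen in solid CO2/hexane and embedded in frozen cellulose. 30 µm sagittal cryosections were freeze-dried. Tissue radioactivity measured by quantitative whole-body autoradiography against calibration standards, with background subtracted.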

[28] = Drug concentration in female Lister Hooded pigmented rat uveal tract assessed as radioactivity per gram of tissue at 20 mg/kg administered as single dose via gastric gavage measured after 168 hrs by autoradiographic analysis; type: ADME, organism-based; set-up: dose 20 mg/kg, dosed compound name [14C]Sunitinib; settings: in vivo, po; method in brief: as §3

For `CCN(CC)CCNC(=O)c1c(C)[nH]c(/[14CH]=C2\C(=O)Nc3ccc(F)cc32)c1C.O=C(O)C[C@H](O)C(=O)O`, which AUC [1] is on record?
The AUC was 69949 ng.Eq.hr/ml.

And the Tmax [2]?
Its Tmax is 8 h.

And the Radiolabel recovery [3]?
The Radiolabel recovery was 0.2 ugequiv.

What about the Radiolabel recovery [4] of the same compound?
Its Radiolabel recovery is 77.2%.

What about the Radiolabel recovery [5] of the same compound?
The Radiolabel recovery was 9.3%.

What about the Radiolabel recovery [6] of the same compound?
Its Radiolabel recovery is 1.5%.

And the Radiolabel recovery [7]?
Its Radiolabel recovery is 0.16 ugequiv.

And the Radiolabel recovery [8]?
The Radiolabel recovery was 1.63 ugequiv.

What about the Radiolabel recovery [9] of the same compound?
The Radiolabel recovery was 2.27 ugequiv.

And the Radiolabel recovery [10]?
The Radiolabel recovery was 1.23 ugequiv.

And the Radiolabel recovery [11]?
Its Radiolabel recovery is 3.45 ugequiv.

And the Radiolabel recovery [12]?
The Radiolabel recovery was 15.71 ugequiv.

What about the Radiolabel recovery [13] of the same compound?
Its Radiolabel recovery is 0.19 ugequiv.

What about the Radiolabel recovery [14] of the same compound?
The Radiolabel recovery was 0.06 ugequiv.

What about the Radiolabel recovery [15] of the same compound?
Its Radiolabel recovery is 0.87 ugequiv.

And the Radiolabel recovery [16]?
Its Radiolabel recovery is 0.08 ugequiv.

And the Radiolabel recovery [17]?
The Radiolabel recovery was 2.7 ugequiv.

What about the Radiolabel recovery [18] of the same compound?
Its Radiolabel recovery is 0.15 ugequiv.

And the Radiolabel recovery [19]?
The Radiolabel recovery was 0.61 ugequiv.

And the Radiolabel recovery [20]?
Its Radiolabel recovery is 0.14 ugequiv.

What about the Radiolabel recovery [21] of the same compound?
Its Radiolabel recovery is 9.3 ugequiv.

What about the Radiolabel recovery [22] of the same compound?
The Radiolabel recovery was 18.76 ugequiv.

What about the Radiolabel recovery [23] of the same compound?
The Radiolabel recovery was 7.65 ugequiv.

What about the Radiolabel recovery [24] of the same compound?
Its Radiolabel recovery is 0.54 ugequiv.

And the Radiolabel recovery [25]?
Its Radiolabel recovery is 0.73 ugequiv.

And the Radiolabel recovery [26]?
Its Radiolabel recovery is 2.8 ugequiv.

And the Radiolabel recovery [27]?
The Radiolabel recovery was 0.88 ugequiv.

What about the Radiolabel recovery [28] of the same compound?
The Radiolabel recovery was 276.19 ugequiv.
